For data set [1], the target named is T1, A. mexicanum AHR (Ambystoma mexicanum, UniProt A0A0F6TLE0).
T1 sequence (A0A0F6TLE0 1-853): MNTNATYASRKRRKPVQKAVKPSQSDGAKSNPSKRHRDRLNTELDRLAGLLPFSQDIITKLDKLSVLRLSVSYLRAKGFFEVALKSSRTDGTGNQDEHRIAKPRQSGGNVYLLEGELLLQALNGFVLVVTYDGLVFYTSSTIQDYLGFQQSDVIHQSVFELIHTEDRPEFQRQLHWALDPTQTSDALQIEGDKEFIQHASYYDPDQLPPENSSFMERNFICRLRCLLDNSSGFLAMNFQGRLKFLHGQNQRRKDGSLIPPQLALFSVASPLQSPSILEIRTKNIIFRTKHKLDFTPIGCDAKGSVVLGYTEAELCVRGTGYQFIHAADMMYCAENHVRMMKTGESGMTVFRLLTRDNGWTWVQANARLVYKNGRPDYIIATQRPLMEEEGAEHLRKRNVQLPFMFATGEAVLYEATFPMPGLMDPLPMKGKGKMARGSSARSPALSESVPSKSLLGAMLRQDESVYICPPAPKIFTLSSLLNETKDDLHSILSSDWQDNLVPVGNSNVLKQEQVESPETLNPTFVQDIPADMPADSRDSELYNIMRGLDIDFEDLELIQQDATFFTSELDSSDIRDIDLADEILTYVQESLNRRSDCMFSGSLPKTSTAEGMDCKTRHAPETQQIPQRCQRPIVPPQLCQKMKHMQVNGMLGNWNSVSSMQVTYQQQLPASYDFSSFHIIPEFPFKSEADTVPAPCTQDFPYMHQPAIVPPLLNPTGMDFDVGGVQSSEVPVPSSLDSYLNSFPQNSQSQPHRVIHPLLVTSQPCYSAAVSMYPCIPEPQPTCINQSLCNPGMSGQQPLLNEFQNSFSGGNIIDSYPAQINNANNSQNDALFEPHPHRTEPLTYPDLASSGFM
The experiment in a line: Transactivation. The data set is classed as cell-based.

Data set [2] deals with T2, X. laevis AHR1β (Xenopus laevis, UniProt Q4QY30).
T2 sequence (Q4QY30 1-834): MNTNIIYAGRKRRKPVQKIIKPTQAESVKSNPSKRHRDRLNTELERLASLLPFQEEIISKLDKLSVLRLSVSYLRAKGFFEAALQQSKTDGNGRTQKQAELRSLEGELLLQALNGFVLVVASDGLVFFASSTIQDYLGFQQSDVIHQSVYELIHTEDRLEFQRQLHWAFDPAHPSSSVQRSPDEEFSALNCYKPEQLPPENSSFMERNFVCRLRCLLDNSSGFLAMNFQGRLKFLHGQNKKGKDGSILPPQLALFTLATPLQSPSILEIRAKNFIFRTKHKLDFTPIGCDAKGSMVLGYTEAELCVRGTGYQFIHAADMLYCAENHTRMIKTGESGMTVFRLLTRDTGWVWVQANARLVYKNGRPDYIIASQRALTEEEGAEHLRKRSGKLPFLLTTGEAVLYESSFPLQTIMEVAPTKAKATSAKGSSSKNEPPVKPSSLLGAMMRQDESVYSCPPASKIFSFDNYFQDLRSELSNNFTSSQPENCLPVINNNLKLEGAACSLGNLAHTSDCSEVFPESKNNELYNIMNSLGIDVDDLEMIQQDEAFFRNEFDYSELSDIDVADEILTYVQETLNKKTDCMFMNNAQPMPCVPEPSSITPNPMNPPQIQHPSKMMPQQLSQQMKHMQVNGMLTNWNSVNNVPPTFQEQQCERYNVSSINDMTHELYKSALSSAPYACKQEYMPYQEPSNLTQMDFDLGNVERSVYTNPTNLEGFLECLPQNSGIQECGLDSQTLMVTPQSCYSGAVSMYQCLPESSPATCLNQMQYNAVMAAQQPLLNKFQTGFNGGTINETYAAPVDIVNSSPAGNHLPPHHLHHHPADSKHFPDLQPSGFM
Description: Transactivation. It counts as cell-based.

Data set [3] addresses T1, A. mexicanum AHR. Description: Velocity sedimentation analysis of [3H]TCDD binding, A. mexicanum AHR. The settings on record: 2 nM [3H]TCDD, 18 h at 4°, sucrose gradients, in vitro synthesized AHR. The essentials: (§1)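 AHR made in vitro from pCMVTNT in a rabbit reticulocyte coupled transcription/translation system, diluted 1:1 in MEDMDG buffer (pH 7.5, molybdate, glycerol, DTT), incubated 18 h at 4° with 2 nM [1,6-3H]TCDD. Run on 10–30% sucrose gradients at 65,000 rpm for 90 min with [14C]catalase marker. Fractions scintillation-counted; specific binding is peak fractions minus empty-vector lysate. Three replicates, mean ± standard error.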

Data set [4] deals with T2, X. laevis AHR1β. Description: Velocity sedimentation analysis of [3H]TCDD binding, X. laevis AHR1β. The conditions noted are these: 2 nM [3H]TCDD, 18 h at 4°, sucrose gradients, in vitro synthesized AHR. The essentials: as §1
For a further data set, the target named is AHR2 from zebrafish. The conditions noted are these: TCDD binding; cited from earlier work.
A further data set deals with X. laevis AHR1α. The conditions noted are these: read-out: apparent Kd; TCDD binding; cited from earlier work.
Data set [5] concerns the target T2, X. laevis AHR1β. The conditions noted are these: cited from earlier work.
The next data set has as its system chicken AHR. The settings on record: TCDD binding; cited from earlier work.
The test system of the next data set is mouse AHR. The settings on record: TCDD binding; cited from earlier work.
A further data set concerns tern AHR. The conditions noted are these: tern AHR (V325, A381) vs chicken AHR (I325, S381); cited from earlier work.
In data set [6] the test system is larvae of the tiger salamander. The settings on record: cited from earlier work.
The test system of the next data set is zebrafish. The conditions noted are these: cited from earlier work.

SMILES strings stand for the structures. pEC50, pKd: −log10 of the molar value. Values joined by “and” are separate entries in the source; they are usually repeats but may differ in a detail not shown here. Equal values may be shown once.

`O=Cc1c2[nH]c3ccccc3c2cc2[nH]c3ccccc3c12` [FICZ, 6-formylindolo[3,2-b]carbazole]: the figures for the pEC50 at A. mexicanum AHR [1] and at X. laevis AHR1β [2] were 9.35 and 9.85, respectively. For the same compound, the “EC50 of axolotl AHR relative to that of the chimeric AHR” value on A. mexicanum AHR [1] (FICZ 3 h exposure, fold greater than chimeric AHR) is recorded as “about 45 fold”.

Turning to `Clc1cc2c(cc1Cl)Oc1cc(Cl)c(Cl)cc1O2` [TCDD, 2,3,7,8-tetrachlorodibenzo-p-dioxin], the “EC50 of A. mexicanum AHR relative to that of the mouse:frog chimera” value at A. mexicanum AHR [1] (TCDD 24 h, fold greater than chimeric AHR) is ~300 fold. Also, the “Specific [3H]TCDD binding peak relative to mouse AHR or chimeric AHR” value is recorded as “one-tenth” at A. mexicanum AHR [3] and “approximately one-tenth” at X. laevis AHR1β [4]. The pKd (in general, −log10 of the Kd, conventionally taken in molar units) is 8.96 at AHR2 from zebrafish, 7.33 on X. laevis AHR1α, 9.10 in the data set on chicken AHR and 8.62 in the data set on mouse AHR. For the same compound, at X. laevis AHR1β [5], the “Kd (saturability of TCDD binding)” value is recorded as “unsaturable”. In addition, the “TCDD affinity of tern AHR, fold lower than the chicken AHR” value with tern AHR is 7 fold. Further, the “nominal TCDD concentrations defined as sub-lethal” value in [6] was “up to 3.0 μg/L and ≤ 9.3 nM”. Also, the LC100 result in the data set with zebrafish was “no more than 1.55 nM”.
